Calls of active or inactive are those of the source. No cut-off for these calls is given here.
How the values were obtained:
[1] = test system: HepG2; experiment: Induction of apoptosis in human HepG2 cells assessed as early apoptotic cells at 3.2 uM incubated for 48 hrs by Annexin V and dead cell assay kit (reference value: 4.55%); format: functional
Procedure, shortened: (§1)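 HepG2 cells were grown in DMEM and exposed to 0, 0.8, 1.6 or 3.2 µM test agent or DMSO vehicle for 48 h. Apoptosis was then read on a Muse cell analyzer using an Annexin V & Dead Cell kit, which separates live, early apoptotic, late apoptotic and dead populations. The figure legend gives n = 3 with SEM.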

[2] = test system: HepG2; experiment: Cytotoxicity against human HepG2 cells assessed as inhibition rate at 2.5 uM incubated for 72 hrs by MTT assay relative to control; format: functional
Procedure, shortened: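 HepG2 exposed to each compound at 2.5 µM-range single concentration for 72 h at 37 °C after overnight attachment in DMEM + 10% FBS; 0.1% DMSO control. MTT 4 h, DMSO solubilisation, A570; inhibition rate = (Ac−As)/(Ac−Ab)×100.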

[3] = test system: Bel-7402; experiment: Induction of cell cycle arrest in human Bel-7402 cells assessed as accumulation at S phase at 0.8 uM incubated for 48 hrs by flow cytometry (reference value: 28.48%); format: functional
[4] = test system: HepG2; experiment: Induction of apoptosis in human HepG2 cells assessed as dead cells at 1.6 uM incubated for 48 hrs by Annexin V and dead cell assay kit (reference value: 0.55%); format: functional; procedure, shortened: as §1
[5] = test system: Bel-7402; experiment: Induction of cell cycle arrest in human Bel-7402 cells assessed as accumulation at S phase at 1.6 uM incubated for 48 hrs by flow cytometry (reference value: 28.48%); format: functional
[6] = test system: HepG2; experiment: Induction of reactive oxygen species generation in human HepG2 cells incubated for 48 hrs by DCFH-DA based fluorescent microscopy; format: functional, cell-based; details: dose 1.6-3.2 µM
Procedure, shortened: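 HepG2 cultured 48 h with 0, 0.8, 1.6 or 3.2 µM, washed, loaded with […] DCFH-DA for 20 min at 37 °C in the dark; fluorescence viewed by microscopy.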

[7] = test system: Bel-7402; experiment: Induction of cell cycle arrest in human Bel-7402 cells assessed as accumulation at G2/M phase at 1.6 uM incubated for 48 hrs by flow cytometry (reference value: 25.20%); format: functional
[8] = test system: Bel-7402; experiment: Induction of cell cycle arrest in human Bel-7402 cells assessed as accumulation at G1 phase at 3.2 uM incubated for 48 hrs by flow cytometry (reference value: 46.32%); format: functional
[9] = molecular target: Mitogen-activated protein kinase; ERK1/ERK2 (Homo sapiens) (UniProt P27361+P28482); experiment: Upregulation of ERK1/2 phosphorylation in human Bel-7402 cells incubated for 48 hrs by Western blot analysis
[10] = test system: HepG2; experiment: Antitumor activity against human HepG2 cells xenografted in BALB/c mouse assessed as tumor growth inhibition at 8 mg/kg, ip relative to control; format: functional; details: read-out: TGI
Procedure, shortened: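 Female BALB/c nude mice (14–17 g) given HepG2 s.c. (1×10⁶/mouse); at 100–200 mm³ tumours, randomised to 3 groups of 5. Daily i.p. dosing at 4 or 8 mg/kg for 20 days; vehicle 15% N-methylpyrrolidone/25% Solutol HS-15/60% saline. Caliper volume twice weekly, TV = width² × length/2; inhibition from volume change versus vehicle group.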

[11] = test system: HepG2; experiment: Induction of cell cycle arrest in human HepG2 cells assessed as accumulation at G1 phase at 0.8 uM incubated for 48 hrs by flow cytometry (reference value: 46.88%); format: functional
[12] = test system: HepG2; experiment: Induction of apoptosis in human HepG2 cells assessed as early apoptotic cells at 1.6 uM incubated for 48 hrs by Annexin V and dead cell assay kit (reference value: 4.55%); format: functional; procedure, shortened: as §1
[13] = test system: HepG2; experiment: Induction of apoptosis in human HepG2 cells assessed as dead cells at 3.2 uM incubated for 48 hrs by Annexin V and dead cell assay kit (reference value: 0.55%); format: functional; procedure, shortened: as §1
[14] = test system: NCI-H1299; experiment: Cytotoxicity against human NCI-H1299 cells assessed as inhibition of proliferation incubated for 72 hrs by MTT assay; format: functional, cell-based; details: NCI-H1299, 72 h
Procedure, shortened: (§2)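 Cells plated at 3×10³/well, grown overnight in DMEM + 10% FBS, then exposed to compounds (DMSO stocks; 0.1% DMSO negative control) for 72 h at 37 °C. MTT (5 mg/mL in PBS, added at 10%) for 4 h, formazan dissolved in DMSO, A570 read. Inhibition = (Ac−As)/(Ac−Ab)×100; IC50 by calculator; ≥3 independent repeats.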

[15] = test system: L02; experiment: Cytotoxicity against human L-O2 cells assessed as inhibition of proliferation incubated for 72 hrs by MTT assay; format: cell-based; details: L02, 72 h
[16] = test system: HepG2; experiment: Induction of cell cycle arrest in human HepG2 cells assessed as accumulation at G2/M phase at 1.6 uM incubated for 48 hrs by flow cytometry (reference value: 24.89%); format: functional
Procedure, shortened: (§3)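 HepG2 treated 48 h with 0, 0.8 or 1.6 µM (DMSO control); phase distribution by flow cytometry using a cell cycle and apoptosis kit; mean with SD, n = 3.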

[17] = molecular target: Serine/threonine-protein kinase AKT (Homo sapiens) (UniProt P31751+Q9Y243+P31749); experiment: Inhibition of Akt phosphorylation in human HepG2 cells incubated for 48 hrs by Western blot analysis; format: cell-based; details: dose 1.6-3.2 µM
Procedure, shortened: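 HepG2 treated 48 h with 0, 1.6 or 3.2 µM; lysates run on 12.5% SDS-PAGE, PVDF transfer, primary antibodies (AKT, p-AKT, ERK1/2, p-ERK1/2; 1:1000) overnight at 4 °C, HRP secondaries 1 h, chemiluminescence. Phosphorylation quantified relative to untreated control set to 1; SD, n = 3.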

[18] = test system: HCT-116; experiment: Cytotoxicity against human HCT116 cells assessed as inhibition of proliferation incubated for 72 hrs by MTT assay; format: functional, cell-based; details: HCT-116, 72 h; procedure, shortened: as §2
[19] = test system: HepG2; experiment: Cytotoxicity against human HepG2 cells assessed as inhibition of proliferation incubated for 72 hrs by MTT assay; format: functional, cell-based; details: HepG2, 72 h; procedure, shortened: as §2
[20] = Toxicity in BALB/c mouse xenografted with human HepG2 cells at 4 to 8 mg/kg, ip relative to control; format: organism-based; details: in vivo, dose 4-8 mg/kg
Procedure, shortened: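 Female BALB/c nude mice (14–17 g) carrying s.c. HepG2 xenografts (100–200 mm³), 5 per group. Dosed i.p. daily for 20 days at 4 or 8 mg/kg in 15% N-methylpyrrolidone/25% Solutol HS-15/60% saline, with vehicle controls. Body weight tracked over the treatment.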

[21] = test system: Bel-7402; experiment: Induction of cell cycle arrest in human Bel-7402 cells assessed as accumulation at G1 phase at 0.8 uM incubated for 48 hrs by flow cytometry (reference value: 46.32%); format: functional
[22] = test system: HepG2; experiment: Induction of cell cycle arrest in human HepG2 cells assessed as accumulation at S phase at 0.8 uM incubated for 48 hrs by flow cytometry (reference value: 28.23%); format: functional; procedure, shortened: as §3
[23] = Selectivity index, ratio of IC50 for human LO2 cells to IC50 for human HepG2 cells; format: toxicity; details: LO2 cells versus HepG2 cells, read-out: Selectivity Index
[24] = test system: HepG2; experiment: Induction of apoptosis in human HepG2 cells assessed as late apoptotic cells at 0.8 uM incubated for 48 hrs by Annexin V and dead cell assay kit (reference value: 1%); format: functional; procedure, shortened: as §1

Chain of Mitogen-activated protein kinase; ERK1/ERK2 (Homo sapiens) (P27361 whole entry, looked up): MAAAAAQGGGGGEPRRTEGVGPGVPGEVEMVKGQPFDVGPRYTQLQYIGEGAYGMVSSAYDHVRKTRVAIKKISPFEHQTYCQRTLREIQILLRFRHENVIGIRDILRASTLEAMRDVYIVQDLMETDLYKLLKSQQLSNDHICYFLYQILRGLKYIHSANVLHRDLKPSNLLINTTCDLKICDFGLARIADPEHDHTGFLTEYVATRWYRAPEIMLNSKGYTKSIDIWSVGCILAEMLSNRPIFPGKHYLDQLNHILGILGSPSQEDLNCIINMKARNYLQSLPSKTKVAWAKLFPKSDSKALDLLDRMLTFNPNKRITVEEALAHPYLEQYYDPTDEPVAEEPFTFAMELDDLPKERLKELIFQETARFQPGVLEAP
Chain of Mitogen-activated protein kinase; ERK1/ERK2 (Homo sapiens) (P28482 whole entry, looked up): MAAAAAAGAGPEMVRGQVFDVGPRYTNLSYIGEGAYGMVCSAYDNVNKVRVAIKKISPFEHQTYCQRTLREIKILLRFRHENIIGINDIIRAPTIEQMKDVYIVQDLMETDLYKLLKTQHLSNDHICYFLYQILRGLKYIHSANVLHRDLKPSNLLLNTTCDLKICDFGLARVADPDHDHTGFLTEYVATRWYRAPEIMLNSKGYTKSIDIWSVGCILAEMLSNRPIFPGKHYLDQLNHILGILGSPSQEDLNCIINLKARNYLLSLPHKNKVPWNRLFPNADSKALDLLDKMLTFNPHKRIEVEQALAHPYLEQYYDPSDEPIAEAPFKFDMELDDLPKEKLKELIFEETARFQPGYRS
Chain of Serine/threonine-protein kinase AKT (Homo sapiens) (P31749 whole entry, looked up): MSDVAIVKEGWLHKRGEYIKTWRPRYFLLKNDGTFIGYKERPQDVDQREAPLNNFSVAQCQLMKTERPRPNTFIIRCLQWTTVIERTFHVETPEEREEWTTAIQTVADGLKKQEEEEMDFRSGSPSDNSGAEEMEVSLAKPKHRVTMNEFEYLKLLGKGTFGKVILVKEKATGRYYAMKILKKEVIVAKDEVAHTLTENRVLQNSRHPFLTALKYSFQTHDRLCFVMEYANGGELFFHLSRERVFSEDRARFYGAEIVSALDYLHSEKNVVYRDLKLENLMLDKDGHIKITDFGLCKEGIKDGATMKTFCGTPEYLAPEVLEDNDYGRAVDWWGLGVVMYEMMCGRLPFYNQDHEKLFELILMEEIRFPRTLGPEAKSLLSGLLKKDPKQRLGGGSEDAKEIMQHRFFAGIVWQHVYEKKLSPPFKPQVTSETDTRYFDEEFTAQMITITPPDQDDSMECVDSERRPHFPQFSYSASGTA
Chain of Serine/threonine-protein kinase AKT (Homo sapiens) (P31751 whole entry, looked up): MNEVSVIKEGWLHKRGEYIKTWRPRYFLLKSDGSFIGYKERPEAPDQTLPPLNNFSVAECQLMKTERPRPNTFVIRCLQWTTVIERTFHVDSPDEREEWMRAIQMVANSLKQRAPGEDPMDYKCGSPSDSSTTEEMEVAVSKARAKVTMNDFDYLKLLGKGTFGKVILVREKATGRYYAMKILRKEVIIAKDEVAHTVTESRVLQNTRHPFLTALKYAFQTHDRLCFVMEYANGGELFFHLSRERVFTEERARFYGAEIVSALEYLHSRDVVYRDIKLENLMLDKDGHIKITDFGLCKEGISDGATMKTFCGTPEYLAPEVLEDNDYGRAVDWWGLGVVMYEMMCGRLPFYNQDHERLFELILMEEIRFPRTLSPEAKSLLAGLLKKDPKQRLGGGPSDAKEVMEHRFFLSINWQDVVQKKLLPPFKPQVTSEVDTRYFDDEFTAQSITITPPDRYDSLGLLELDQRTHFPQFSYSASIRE
Chain of Serine/threonine-protein kinase AKT (Homo sapiens) (Q9Y243 whole entry, looked up): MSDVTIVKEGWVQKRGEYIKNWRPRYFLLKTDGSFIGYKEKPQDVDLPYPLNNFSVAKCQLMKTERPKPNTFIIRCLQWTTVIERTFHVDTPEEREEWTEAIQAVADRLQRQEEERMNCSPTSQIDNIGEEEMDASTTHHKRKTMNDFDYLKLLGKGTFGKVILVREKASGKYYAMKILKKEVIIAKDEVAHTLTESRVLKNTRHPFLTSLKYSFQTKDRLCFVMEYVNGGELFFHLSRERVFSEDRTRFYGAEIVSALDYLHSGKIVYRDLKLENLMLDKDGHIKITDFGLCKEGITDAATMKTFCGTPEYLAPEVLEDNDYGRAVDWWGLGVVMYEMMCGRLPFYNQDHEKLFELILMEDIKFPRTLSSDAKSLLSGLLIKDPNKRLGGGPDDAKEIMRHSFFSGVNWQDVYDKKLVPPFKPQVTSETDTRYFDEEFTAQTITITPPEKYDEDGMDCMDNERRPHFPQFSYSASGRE

## COc1cc(C(=O)c2nc3ccccc3c(=O)[nH]2)cc(OC)c1OC
[1]
  Activity: 22.1%
[2]
  inhibition at 2.5 µM: 73%
[3]
  Activity: 33.11%
[4]
  Activity: 0.95%
[5]
  Activity: 34.5%
[6]
  Activity: Active
[7]
  Activity: 32.43%
[8]
  Activity: 26.15%
[9]
  Activity: Dose-Dependent Effect
[10]
  inhibition in vivo at 8 mg/kg: 67.6%
[11]
  Activity: 37.84%
[12]
  Activity: 11.7%
[13]
  Activity: 0.55%
[14]
  IC50: 13.9 µM
[15]
  IC50: 6.01 µM
[16]
  Activity: 35.18%
[17]
  inhibition: Dose-Dependent Effect
[18]
  IC50: 5.47 µM
[19]
  IC50: 1.22 µM
[20]
  Activity: Non-Toxic
[21]
  Activity: 39.2%
[22]
  Activity: 33.43%
[23]
  selectivity ratio: 4.9
[24]
  Activity: 2%

Reference: ChEMBL document CHEMBL4842335, “Discovery of penipanoid C-inspired 2-(3,4,5-trimethoxybenzoyl)quinazolin-4(3H)-one derivatives as potential anticancer agents by inhibiting cell proliferation and inducing apoptosis in hepatocellular carcinoma cells” (Eur J Med Chem, 2021)
